Our source for the Activity, IC50 and EC50 values is ChEMBL document CHEMBL1772999, “Synthesis and biological evaluation of 2,4,5-substituted pyrimidines as a new class of tubulin polymerization inhibitors” (J Med Chem, 2011).

Active and inactive are the calls of the source. No cut-off for these calls is given here.

The target of experiment [1] is Tubulin (Sus scrofa) (UniProt P02554+P02550). Nature of the experiment: Displacement of colchicine from pig brain tubulin at 25 uM after 60 mins by fluorescence assay. In outline: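 Tubulin (3 μM) preincubated with colchicine (3 μM) 30 min at 37 °C, then compound added (0–25 μM). Fluorescence spectra (excitation 365 nm, emission 435 nm) recorded after 60 min at 37 °C, buffer blank subtracted.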
Sequence of Tubulin (Sus scrofa) (P02550 whole entry, looked up): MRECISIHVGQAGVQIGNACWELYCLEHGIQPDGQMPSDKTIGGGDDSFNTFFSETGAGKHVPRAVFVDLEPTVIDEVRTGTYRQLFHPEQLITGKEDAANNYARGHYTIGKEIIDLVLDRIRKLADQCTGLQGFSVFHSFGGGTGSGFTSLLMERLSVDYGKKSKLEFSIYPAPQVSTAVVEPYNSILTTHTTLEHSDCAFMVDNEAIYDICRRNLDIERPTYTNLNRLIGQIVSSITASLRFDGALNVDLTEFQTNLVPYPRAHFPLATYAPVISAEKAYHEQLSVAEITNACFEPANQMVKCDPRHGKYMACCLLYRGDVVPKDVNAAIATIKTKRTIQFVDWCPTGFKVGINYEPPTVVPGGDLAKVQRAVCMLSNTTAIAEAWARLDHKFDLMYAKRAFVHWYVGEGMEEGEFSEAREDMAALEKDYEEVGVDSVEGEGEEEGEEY
Sequence of Tubulin (Sus scrofa) (P02554 whole entry, looked up): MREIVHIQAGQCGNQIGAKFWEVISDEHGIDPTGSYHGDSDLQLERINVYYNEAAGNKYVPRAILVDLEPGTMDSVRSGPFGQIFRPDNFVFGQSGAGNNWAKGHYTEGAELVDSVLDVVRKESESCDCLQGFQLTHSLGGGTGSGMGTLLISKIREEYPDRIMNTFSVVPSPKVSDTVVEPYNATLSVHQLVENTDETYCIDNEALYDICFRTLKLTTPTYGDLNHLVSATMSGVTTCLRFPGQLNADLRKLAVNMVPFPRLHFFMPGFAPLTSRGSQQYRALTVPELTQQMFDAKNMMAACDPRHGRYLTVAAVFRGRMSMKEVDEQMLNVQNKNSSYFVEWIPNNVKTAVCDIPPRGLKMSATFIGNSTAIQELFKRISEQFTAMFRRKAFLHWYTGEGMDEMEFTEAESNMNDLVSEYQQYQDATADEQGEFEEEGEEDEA

In experiment [2] the test system is A-431. As to the kind of experiment: Antiproliferative activity against human A431 cells after 72 hrs by sulforhodamine B assay. Format: functional, cell-based. Particulars: A-431, 72 h. In outline:
(§1)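 SRB survival assay: cells seeded in 96-well plates, exposed to a range of compound concentrations for 72 h, fixed with 10% TCA 1 h at 4 °C, stained with 0.4% (w/v) SRB 20 min at room temperature, washed with 1% acetic acid, dye solubilized in 10 mM Tris, absorbance at 510 nm.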
(In general: The SRB assay estimates cell density from bound dye.)

Experiment [3] deals with SK-OV-3. As to the kind of experiment: Antiproliferative activity against human SKOV3 cells after 72 hrs by sulforhodamine B assay. It counts as functional, cell-based. Particulars: SK-OV-3, 72 h. In a few lines:
as §1

Experiment [4] has as its system HT-29. As to the kind of experiment: Antiproliferative activity against human HT-29 cells after 72 hrs by sulforhodamine B assay. The following applies: HT-29, 72 h. It counts as functional, cell-based. In a few lines:
as §1

The test system of experiment [5] is NCI-H460. As to the kind of experiment: Antiproliferative activity against human NCI-H460 cells after 72 hrs by sulforhodamine B assay. It counts as functional, cell-based. The following applies: NCI-H460, 72 h. In outline:
as §1

In experiment [6] the test system is A549. As to the kind of experiment: Antiproliferative activity against human A549 cells after 72 hrs by sulforhodamine B assay. It counts as functional, cell-based. The following applies: A549, 72 h. In outline:
as §1

In experiment [7] the test system is KB. As to the kind of experiment: Cell cycle arrest in human KB cells assessed as accumulation of cells at G2/M phase after 24 hrs by propidium iodide-based FACScan. It counts as functional. In a few lines: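 Subconfluent KB cells exposed to a range of concentrations for 24 h. Adherent plus detached cells collected by trypsinization, fixed overnight in 70% ethanol, stained 30 min at 37 °C with propidium iodide 50 μg/mL plus DNase-free RNase A 50 μg/mL. 10000 cells per group analyzed by flow cytometry.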

The target of experiment [8] is Tubulin (Sus scrofa, UniProt P02554+P02550). As to the kind of experiment: Inhibition of pig brain tubulin polymerization by spectrophotometry. In outline: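 Pig brain microtubule protein from three assembly/disassembly cycles, tubulin purified by phosphocellulose chromatography. Polymerization in PEM buffer (100 mM PIPES, 1 mM EGTA, 1 mM MgCl2) with 1 mM GTP and 5% glycerol at 37 °C, followed by light scattering at 340 nm.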

Experiment [9] relates to Bel-7402. As to the kind of experiment: Antiproliferative activity against human Bel7402 cells after 72 hrs by sulforhodamine B assay. It counts as functional, cell-based. Particulars: Bel-7402, 72 h. In outline:
as §1

In general, IC50 refers to the concentration that inhibits the measured activity by half. Usually EC50 stands for the concentration giving half of the maximal effect. In the case of `CCC1=C[C@@H]2CN(C1)Cc1c([nH]c3ccccc13)[C@@](C(=O)OC)(c1cc3c(cc1OC)N(C)[C@H]1[C@@](O)(C(=O)OC)[C@H](OC(C)=O)[C@]4(CC)C=CCN5CC[C@]31[C@@H]54)C2` [VINORELBINE], the result in [1] was inactive. The IC50 in experiment [2] was found to be 60 nM; in [3], 26.7 nM; in [4], 11.9 nM; in experiment [5], 43.7 nM; in [6], 64.6 nM. For the same compound, in experiment [7], the EC50 amounted to 6 nM.
With `CCn1ccc2cc(-c3cnc(N)nc3-c3ccc(OC)cc3O)ccc21`, the IC50 in experiment [8] was > 50000 nM; in experiment [9] it was > 10000 nM.
On the same counts, the results for `CCn1ccc2cc(-c3cnc(N)nc3-c3cc(OC)ccc3O)ccc21` are > 50000 nM and > 10000 nM.
`CCN(CC)c1ccc(-c2cnc(N)nc2-c2ccccc2O)cc1`: the IC50 amounted to 5570 nM in [8]; 100 nM in experiment [9]; 76.6 nM in experiment [2]; 171 nM in [3]; 95.4 nM in [4]; 57 nM in [5]. The IC50 in experiment [6] was found to be 241 nM.
With `Nc1ncc(-c2ccc3[nH]ccc3c2)c(-c2ccccc2O)n1`, the half-inhibitory concentration (IC50) in experiment [8] is > 50000 nM; in [9], > 10000 nM.
Consider `Cn1ccc2cc(-c3cnc(N)nc3-c3ccccc3O)ccc21`, for which the IC50 in experiment [8] came out at 920 nM; in experiment [9] it was 50 nM; in experiment [2] it was 21.7 nM; in experiment [3] it was 69.2 nM; in experiment [4] it was 30.8 nM; in experiment [5] it was 20.5 nM. This compound returned an IC50 in [6] of 48.2 nM.
With `CCn1ccc2cc(-c3cnc(N)nc3-c3ccc(OC)c(OC)c3O)ccc21`, the results for the half-inhibitory concentration (IC50) in [8] and in [9] were > 50000 nM and > 10000 nM, respectively.
As for `CN1CCN(Cc2ccc(-c3cnc(N)nc3-c3ccccc3O)cc2)CC1`, the IC50 in [8] was > 50000 nM; in [9], > 10000 nM.
Take `CN(C)Cc1ccc(-c2cnc(N)nc2-c2ccccc2O)cc1`: the IC50 is > 50000 nM in experiment [8] and > 10000 nM in experiment [9].
For the compound `COc1cc2c(c(OC)c1OC)-c1ccc(OC)c(=O)cc1[C@@H](NC(C)=O)CC2` [COLCHICINE], the IC50 in [9] was determined as 40 nM; in experiment [2], 53.2 nM; in [3] it was 71.2 nM; in [4] it was 21.9 nM; in experiment [5], 50.6 nM; in experiment [6], 37 nM. Also, the EC50 in [7] is 10 nM.
For `CN1CCN(c2ccc(-c3cnc(N)nc3-c3ccccc3O)cc2)CC1`, the IC50 in experiment [8] is > 50000 nM; in experiment [9], > 10000 nM.
On to `Nc1ncc(-c2ccc(N3CCCC3)cc2)c(-c2ccccc2O)n1`, for which the values for the IC50 in [8] and in experiment [9] were > 50000 nM and > 10000 nM, respectively.
With `CCn1ccc2cc(-c3cnc(N)nc3-c3ccccc3O)ccc21`, the IC50 was determined as 790 nM in experiment [8]; 16 nM in experiment [9]; 20.3 nM in experiment [2]; 32 nM in [3]; 28.2 nM in [4]; 19 nM in experiment [5]. In experiment [6], this compound showed a half-inhibitory concentration (IC50) of 62 nM. The result in experiment [1] was Active. Besides, in experiment [7], the EC50 is 20 nM.
Consider `CCn1ccc2c(-c3cnc(N)nc3-c3ccccc3O)cccc21`, for which the half-inhibitory concentration (IC50) is > 50000 nM in experiment [8] and 1000 nM in [9].
With `CCn1ccc2cc(-c3cnc(N)nc3-c3cc(OC)c(OC)cc3O)ccc21`, the IC50 in experiment [8] is > 50000 nM; in experiment [9], > 10000 nM.
As to `CCn1ccc2cc(-c3cnc(N)nc3-c3ccccc3O)cnc21`, the IC50 was > 50000 nM in experiment [8] and 1000 nM in experiment [9].
As to `Nc1ncc(-c2ccc(N3CCCCC3)cc2)c(-c2ccccc2O)n1`, the IC50 in experiment [8] was > 50000 nM; in experiment [9], > 10000 nM.
On the same counts, the results for `Nc1ncc(-c2ccc(N3CCOCC3)cc2)c(-c2ccccc2O)n1` are > 50000 nM and > 10000 nM.
On the same counts, the results for `Nc1ncc(-c2ccc(CN3CCOCC3)cc2)c(-c2ccccc2O)n1` are > 50000 nM and > 10000 nM.
For the compound `Nc1ncc(-c2ccc(CN3CCCCC3)cc2)c(-c2ccccc2O)n1`, the results for the 50% inhibitory concentration (IC50) in [8] and in [9] were > 50000 nM and > 10000 nM, respectively.
Consider `CCn1ccc2cc(-c3cnc(N)nc3-c3cc(F)ccc3O)ccc21`, for which the IC50 in experiment [8] came out at 800 nM; in experiment [9], 10 nM; in [2], 45.4 nM; in [3], 56.1 nM; in experiment [4], 41.8 nM; in [5], 25.8 nM. In experiment [6], this compound registered an IC50 of 70.4 nM.
Take `CCn1ccc2ccc(-c3cnc(N)nc3-c3ccccc3O)cc21`: the half-maximal inhibitory concentration (IC50) in [8] is > 50000 nM; in [9], > 10000 nM.
For the compound `CC(C)n1ccc2cc(-c3cnc(N)nc3-c3ccccc3O)ccc21`, the 50% inhibitory concentration (IC50) in [8] was 5000 nM; in experiment [9], 80 nM; in experiment [2], 760 nM; in experiment [3], 760 nM; in experiment [4], 918 nM; in experiment [5], 485 nM. This compound also displayed an IC50 in experiment [6] of 1310 nM.
`CCN(C)c1ccc(-c2cnc(N)nc2-c2ccccc2O)cc1` yielded an IC50 in [8] of 2350 nM.
`CC(=O)O[C@H]1C(=O)[C@@]2(C)[C@H]([C@H](OC(=O)c3ccccc3)[C@]3(O)C[C@H](OC(=O)[C@H](O)[C@@H](NC(=O)c4ccccc4)c4ccccc4)C(C)=C1C3(C)C)[C@]1(OC(C)=O)CO[C@@H]1C[C@@H]2O` [PACLITAXEL]: the IC50 in experiment [2] was 9.2 nM; in experiment [3], 14.5 nM; in experiment [4] it was 6.1 nM; in experiment [5] it was 14.6 nM. Moreover, the EC50 in experiment [7] amounted to 2 nM.
